Only some compounds are listed: those with a hit (about 5.8% of all), similar ones and a draw of the others.
GASC1 inh: inhibitors of GASC-1 (KDM4C) histone demethylase, primary screen, biochemical, single concentration HTS; GST-KDM4C 2-372, H3K9me3 peptide, LANCE TR-FRET; actives 0.15% (n = 96,000); AID 720574, 2013; Lysine-specific demethylase 4C (Homo sapiens), Q9H3R0; inhibition, % at 12.5 µM;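 active means mean replicate inhibition above about 25%, with at least 55% of replicates also reaching it, limit read from the data, passing the limit was not always enough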
Target sequence (Q9H3R0 2-372 limits assumed): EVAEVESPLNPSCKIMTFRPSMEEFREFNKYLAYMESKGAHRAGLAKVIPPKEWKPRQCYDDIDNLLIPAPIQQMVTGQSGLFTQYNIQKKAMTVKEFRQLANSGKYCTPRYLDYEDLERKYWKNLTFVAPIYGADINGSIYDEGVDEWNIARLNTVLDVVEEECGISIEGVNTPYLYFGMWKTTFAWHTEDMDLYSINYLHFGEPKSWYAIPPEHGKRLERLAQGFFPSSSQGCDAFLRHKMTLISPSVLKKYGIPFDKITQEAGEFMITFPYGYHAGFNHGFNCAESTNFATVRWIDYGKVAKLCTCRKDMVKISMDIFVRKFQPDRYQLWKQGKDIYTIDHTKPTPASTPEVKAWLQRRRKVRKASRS
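System: N-terminal GST-fused human GASC-1 (KDM4C) fragment, residues 2-372; amount: enzyme final amount 10 nM; incubation: reaction 30 min RT, detection step 1 h RT; medium: HEPES buffer, pH 7.5, plus ascorbate; technique: LANCE TR-FRET, Eu antibody, ULight-streptavidin, EDTA, ex 340 nm, em 618/671 nm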
T cruzi growth: T. cruzi intracellular proliferation inhibitors, primary screen, cell-based, beta-gal Tulahuen parasites, NIH3T3 host, luminescence; T. cruzi beta-gal in NIH3T3, GalScreen luminescence, 90 h; inhibition, % at 8.34 µM; actives 5.9% (n = 77,000);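 active means mean inhibition above about 93%, with at least 55% of replicates each passing it, limit read from the data, passing the limit was not always enough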
IDH1 mut inh: inhibitors of IDH1 R132H reductase, primary screen, biochemical, plate reader, single point. Isocitrate dehydrogenase [NADP] cytoplasmic (Homo sapiens), O75874. diaphorase/resazurin fluorescence, 60 min. inhibition, % at 10 µM. actives 0.18% (n = 70,000). AID 624101, 2012; in the data active means inhibition above about 34%;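 further: 0% = DMSO and 100% = no enzyme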
Pf Dd2 growth: P. falciparum Dd2 growth inhibitors, primary screen, SYBR Green fluorescence, single dose replicates; 72 h; stronger effect = lower value; activity change, % at 10 µM; AID 1159554, 2015; actives 2.3% (n = 94,000); in the data active means activity change below about -80%
The depositor's hits bear a star; x = no result shown; ! = not confirmed by another sample.

SMILES	GASC1 inh	T cruzi growth	IDH1 mut inh	Pf Dd2 growth
Cc1noc(C)c1NC(=O)N(C)C[C@H]1Oc2c(NC(=O)CCCCCC(=O)Nc3ccccc3N)cccc2C(=O)N([C@@H](C)CO)C[C@H]1C	0.1	x	x	-85.8*
CCCc1cn(CC[C@@H]2CC[C@@H](NS(=O)(=O)c3ccc(-c4ccccc4)cc3)[C@@H](CO)O2)nn1	-0.9	65.9	-0.4	-91.4*
Cc1ccc(-c2ccc3c(c2)O[C@@H](CN(C)C(=O)NC(C)C)[C@H](C)CN([C@@H](C)CO)S3(=O)=O)cc1	-2.0	35.0	7.9	-38.7
CCC(=O)Nc1ccc2c(c1)OC[C@H](C)N(CC1CCOCC1)C[C@H](C)[C@H](OC)CN(C)C2=O	44.1*	18.9	2.4	-4.2
COc1ccc(S(=O)(=O)N(C)C[C@H]2OCCCC[C@H](C)Oc3ccc(NC(=O)c4ccccc4)cc3C(=O)N([C@@H](C)CO)C[C@H]2C)cc1	-2.5	59.0	0.2	-84.8*
N#C[C@@H]1[C@@H](c2ccccc2-c2ccccc2F)[C@H](CO)N1C(=O)c1cccc(F)c1	-0.4	x	x	7.7
C[C@@H]1CN([C@@H](C)CO)C(=O)c2cccc(NC(=O)CCCCCC(=O)Nc3ccccc3N)c2O[C@@H]1CN(C)C(=O)Nc1ccc(C(F)(F)F)cc1	-2.0	x	x	-90.5*
COc1ccc(S(=O)(=O)N(C)C[C@H]2OCCCC[C@H](C)Oc3ccc(NC(=O)CCCN(C)C)cc3C(=O)N([C@H](C)CO)C[C@H]2C)cc1	45.3*	53.6	x	-2.6
C[C@H](CO)N1C[C@H](C)[C@@H](CN(C)S(=O)(=O)c2ccc(F)cc2)Oc2c(NC(=O)c3cnccn3)cccc2C1=O	1.0	35.9	2.6	28.1
C[C@@H]1CCCCO[C@H](CN(C)C(=O)Nc2ccc(C(F)(F)F)cc2)[C@H](C)CN([C@@H](C)CO)C(=O)c2cc(N(C)C)ccc2O1	-1.5	85.3	0.2	-32.4
C[C@H](CO)N1C[C@H](C)[C@@H](CN(C)C(=O)CN(C)C)Oc2cc(C#CCN(C)C)ccc2S1(=O)=O	5.0	-2.4	-2.6	8.0
COCC(=O)N1[C@@H](C#N)[C@H](c2ccccc2-c2ccccc2)[C@@H]1CO	0.1	x	x	-86.2*
CN(C)CC#Cc1ccc([C@H]2[C@@H](CO)N3CCCCN(S(=O)(=O)c4ccccc4F)C[C@H]23)cc1	8.0	82.4	x	-5.2
COC(=O)CSc1nc(-c2ccc(F)cc2)[nH]c1-c1ccc(C)cc1	x	x	-1.0	x
O=C(C[C@H]1CC[C@H]2[C@@H](COC[C@@H](O)CN2S(=O)(=O)c2ccccc2)O1)Nc1ccccc1	0.5	32.2	x	2.3
C[C@H](CO)N1C[C@H](C)[C@H](CN(C)Cc2ccc(C(F)(F)F)cc2)Oc2c(NC(=O)Nc3ccccc3)cccc2C1=O	1.5	13.8	2.1	-3.8
CCCN(C)C[C@H]1Oc2cc(C#Cc3cccnc3)ccc2S(=O)(=O)N([C@@H](C)CO)C[C@H]1C	-0.9	14.9	-5.3	-84.4*
CCCNC(=O)Nc1ccc2c(c1)C(=O)N(C)C[C@@H](OC)[C@H](C)CN(C(=O)C1CC1)[C@H](C)CO2	-0.4	x	0.1	x
Cc1noc(C)c1S(=O)(=O)Nc1ccc2c(c1)C(=O)N([C@@H](C)CO)C[C@@H](C)[C@@H](CN(C)Cc1ccc(Cl)c(Cl)c1)OCCCC[C@@H](C)O2	0.0	94.4	x	-82.3*
C[C@@H]1CN([C@@H](C)CO)C(=O)c2cccc(NC(=O)CCCCCC(=O)Nc3ccccc3N)c2O[C@@H]1CN(C)Cc1ccccc1	1.9	x	x	-87.1*
C[C@H](CO)N1C[C@H](C)[C@H](CN(C)C(=O)C2CC2)Oc2cc(C#Cc3ccccc3)ccc2S1(=O)=O	-2.9	89.1	-1.4	-91.8*
C[C@@H]1CN([C@@H](C)CO)C(=O)Cc2cc(NC(=O)Nc3ccccc3)ccc2O[C@H]1CN(C)Cc1ccc(-c2ccccc2)cc1	-1.3	60.1	-5.6	-88.0*
O=C(Nc1cccc(F)c1)N1CCCCN2[C@H](CO)[C@@H](c3ccc(-c4ccccc4F)cc3)[C@@H]2C1	-0.5	68.5	x	-24.4
COc1ccc(S(=O)(=O)N(C)C[C@H]2Oc3cc(C#CC4CCCCC4)ccc3S(=O)(=O)N([C@H](C)CO)C[C@@H]2C)cc1	1.5	82.9	x	-85.0*
COc1ccc(S(=O)(=O)Nc2ccc3c(c2)CC(=O)N([C@H](C)CO)C[C@H](C)[C@@H](CN(C)Cc2ccc(C(=O)Nc4ccccc4N)cc2)O3)cc1	-4.7	48.6	0.0	-85.4*
SMILES	GASC1 inh	T cruzi growth	IDH1 mut inh	Pf Dd2 growth
Cc1noc(C)c1S(=O)(=O)N(C)C[C@@H]1OCCCC[C@@H](C)Oc2ccc(NC(=O)NC3CCCCC3)cc2C(=O)N([C@@H](C)CO)C[C@H]1C	-0.1	25.2	x	-32.5
C[C@@H]1CN([C@@H](C)CO)C(=O)c2cc(NC(=O)Nc3cccc4ccccc34)ccc2O[C@@H](C)CCCCO[C@@H]1CN(C)CC1CCCCC1	-0.8	121.0	0.9	-87.7*
O=C(C[C@@H]1CC[C@@H]2[C@H](COC[C@H](O)CN2S(=O)(=O)c2ccc(F)cc2)O1)NCc1ccncn1	-0.2	28.0	x	6.8
C[C@@H]1CN([C@H](C)CO)C(=O)c2cc(NC(=O)c3ccccc3)ccc2O[C@@H](C)CCCCO[C@H]1CN(C)S(=O)(=O)c1ccc(Cl)cc1	2.6	91.7	x	-85.0*
CC(C)NC(=O)N(C)C[C@@H]1Oc2cc(C#CC(C)(C)O)ccc2S(=O)(=O)N([C@@H](C)CO)C[C@@H]1C	-0.8	7.6	-0.2	52.5
COc1ccccc1CNC(=O)C[C@H]1C[C@H]2c3cc(NC(=O)CC4CC4)ccc3O[C@H]2[C@H](CO)O1	-0.4	-15.9	-0.1	-18.4
COCC(=O)Nc1ccc2c(c1)C(=O)N(C)C[C@@H](OC)[C@H](C)CN(Cc1ccccc1F)[C@@H](C)CO2	0.6	48.0	0.3	-59.2
COc1cccc(-c2cccc(-c3nc(C(=O)NCCCN4CCOCC4)cc4c3[C@@H](CCO)N(S(=O)C(C)(C)C)C4)c2)c1 (stereo partly specified)	0.1	56.2	0.4	-27.2
C[C@H]1CCCCO[C@@H](CN(C)Cc2ccccc2)[C@@H](C)CN([C@@H](C)CO)C(=O)c2cc(NS(=O)(=O)c3ccccc3)ccc2O1	2.2	16.3	-3.9	-70.4
Cc1ccc(S(=O)(=O)N(C)C[C@@H]2OCCCC[C@H](C)Oc3ccc(NC(=O)c4ccccc4)cc3C(=O)N([C@@H](C)CO)C[C@H]2C)cc1	-4.0	81.9	x	-83.6*
O=S(=O)(N[C@H]1CC[C@H](CCn2cc(Cc3ccccc3)nn2)O[C@H]1CO)c1ccccc1F	34.1*	1.2	0.6	-17.1
COc1cccc(CN2C[C@@H]3N[C@H](C2)C3c2ccc(-c3ccncc3)cc2)c1 (stereo partly specified)	-0.5	x	x	-88.9*!
COc1ccc2c3c(n(C)c2c1)[C@H](CO)NCC31CCN(Cc2ccc(-c3ccccn3)cc2)CC1	-1.2	x	x	-88.2*
